Data set [1] in a line: Acute toxicity in po dosed Swiss albino mouse after 24 hrs. The format is organism-based. As to conditions: in vivo, read-out: ALD50. The essentials:
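Four groups of five Swiss albino mice (20–30 g), fasted 24 h beforehand, given compounds orally at graded doses of 0–300 mg/kg. Mortality recorded at each dose level after 24 h to estimate the acute lethal dose (ALD50).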

The subject of data set [2] is Rattus norvegicus. Description: Antiinflammatory activity in Wistar albino rat acute inflammatory model assessed as inhibition of formalin-induced paw edema at 20 mg/kg, po administered 1 hr before formalin challenge measured after 2 hrs by plethysmometer relative to control. The format is functional. More on the design: scale not given: the % may be the effect or the level left. The essentials:
(§1)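 Male Wistar rats, 180–200 g, groups of five. Test compound 20 mg/kg po; 1 h later 0.1 mL 2% formalin injected subplantar into left hind paw under light ether anesthesia. Paw volume by water plethysmometer at 0 and 1, 2, 3, 4 h after formalin. % inhibition = (Vt−V0)control minus (Vt−V0)treated, divided by (Vt−V0)control ×100. Mean ± SEM, ANOVA with Student–Newman–Keuls.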

Data set [3] relates to Rattus norvegicus. Description: Gastrointestinal toxicity in Wistar albino rat assessed as ulceration at 100 mg/kg/day, po administered twice daily for 3 days. Type of data set: organism-based. Further details: route oral. As to conditions: in vivo, 72 h. Summed up:
(§2)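 Male rats 180–200 g, groups of five, fasted 12 h with water available. Compounds given orally as two equal doses at 0 and 12 h, 100 mg/kg per day, for three successive days; vehicle control 1% gum acacia. Rats killed 6 h after last dose. Stomach opened along greater curvature, washed with cold saline and inspected under 3× lens for hyperemia, hemorrhage, erosions or ulcers.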

For data set [4], the system named is Rattus norvegicus. Description: Gastrointestinal toxicity in Wistar albino rat assessed as hyperemia at 100 mg/kg/day, po administered twice daily for 3 days. The format is organism-based. Further details: route oral. Particulars: in vivo, 72 h. Summed up: as §2
For data set [5], the system named is THP-1. Description: Inhibition of MCP1 release in human THP1 cells after 24 hrs by ELISA. The format is functional, cell-based. Summed up: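 THP-1 cells pretreated 15 min with compound, then stimulated with LPS 0.5 µg/mL plus IFN-γ 150 U/mL. After 24 h, MCP-1 (ng/mL) measured in cell-free medium by ELISA.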
Data set [6] deals with SH-SY5Y. Description: Neuroprotective activity in human SH-SY5Y cells assessed as inhibition of H2O2-induced cytotoxicity after 72 hrs by LDH assay. Type of data set: functional, cell-based. Summed up:
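SH-SY5Y cells plated in DMEM-F12 with 5% FBS. After 24 h, medium replaced with medium containing H2O2 (500 µM in methods, 250 µM in figure legend), and compound added directly at that time. Cell death measured by LDH release 72 h later.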

The test system of data set [7] is Rattus norvegicus. Description: Antiinflammatory activity in Wistar albino rat sub-acute inflammatory model assessed as inhibition of turpentine oil-induced granuloma pouch exudate volume at 20 mg/kg, po 1 hr before turpentine oil challenge for 7 days assessed measured on day 8. The format is functional. Summed up: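 Male rats 120–150 g, five per group. Subcutaneous dorsal pouch made under ether with 2 mL air, then 0.5 mL turpentine oil injected. Compound 20 mg/kg po 1 h before turpentine, then daily for seven days. On day 8 exudate drawn by syringe under anesthesia and volume measured. % inhibition = (Vcontrol − Vtreated)/Vcontrol ×100.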

The target in data set [8] is T1, Prostaglandin G/H synthase 1 (Ovis aries) (UniProt P05979).
T1 sequence (whole entry): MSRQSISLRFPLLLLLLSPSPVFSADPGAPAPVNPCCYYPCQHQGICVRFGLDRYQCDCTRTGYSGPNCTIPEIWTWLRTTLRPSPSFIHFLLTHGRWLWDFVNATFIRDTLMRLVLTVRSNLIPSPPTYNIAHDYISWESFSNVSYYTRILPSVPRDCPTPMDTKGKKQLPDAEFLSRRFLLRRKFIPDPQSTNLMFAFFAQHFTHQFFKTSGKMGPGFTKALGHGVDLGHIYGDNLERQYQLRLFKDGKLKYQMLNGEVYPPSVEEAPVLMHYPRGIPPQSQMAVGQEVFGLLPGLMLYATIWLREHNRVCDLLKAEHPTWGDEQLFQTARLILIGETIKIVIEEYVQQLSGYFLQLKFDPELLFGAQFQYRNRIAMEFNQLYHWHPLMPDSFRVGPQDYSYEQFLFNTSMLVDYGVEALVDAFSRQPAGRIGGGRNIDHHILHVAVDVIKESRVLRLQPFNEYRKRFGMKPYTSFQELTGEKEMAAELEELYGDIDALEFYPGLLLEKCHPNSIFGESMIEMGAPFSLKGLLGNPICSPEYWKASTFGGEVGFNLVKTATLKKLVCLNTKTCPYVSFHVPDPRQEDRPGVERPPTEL
The data set can be described thus: Inhibition of ovine COX1 at 10 uM. The essentials:
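Kit assay with ovine COX-1, run per manufacturer's protocol. Read-out was percent inhibition of prostaglandin production, with compound at 10 µM and three experiments.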

For data set [9], the system named is Rattus norvegicus. Description: Antiinflammatory activity in Wistar albino rat acute inflammatory model assessed as inhibition of formalin-induced paw edema at 20 mg/kg, po administered 1 hr before formalin challenge measured after 3 hrs by plethysmometer relative to control. The format is functional. Further details: scale not given: the % may be the effect or the level left. The essentials: as §1

The subject of data set [10] is Rattus norvegicus. The data set can be described thus: Antiinflammatory activity in Wistar albino rat acute inflammatory model assessed as inhibition of formalin-induced paw edema at 20 mg/kg, po administered 1 hr before formalin challenge measured after 1 hr by plethysmometer relative to control. Type of data set: functional. More on the design: scale not given: the % may be the effect or the level left. The essentials: as §1

The subject of data set [11] is Rattus norvegicus. The data set can be described thus: Antiinflammatory activity in Wistar albino rat acute inflammatory model assessed as inhibition of formalin-induced paw edema at 20 mg/kg, po administered 1 hr before formalin challenge measured after 4 hrs by plethysmometer relative to control. More on the design: scale not given: the % may be the effect or the level left. Type of data set: functional. Summed up: as §1

For a further data set, the system named is HL-60. Description: Inhibition of phagocyte respiratory burst in human HL60 cells after 6 to 7 days by luminol-induced chemiluminescence. The format is functional, cell-based. The essentials:
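HL-60 cells differentiated 6–7 days in DMEM-F12 with 10% FBS and 1.3% DMSO, washed into serum-free, phenol red-free medium, then held 30 min at 37 °C before compound or DMSO was added. Luminol injected, 7.5 min baseline recorded, then FMLP injected (final 1 µM; luminol 5 mM; DMSO 0.5%). Chemiluminescence recorded 30 min at 37 °C; read-out was area under the curve.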

For data set [12], the system named is Rattus norvegicus. Description: Antiinflammatory activity in Wistar albino rat sub-acute inflammatory model assessed as inhibition of formalin-induced paw edema at 20 mg/kg, po administered daily for 7 days by plethysmometer relative to control. Type of data set: functional. Particulars: 168 h. The essentials: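 Rats dosed orally at 20 mg/kg daily for 7 consecutive days. 0.1 mL 2% formalin given subplantar in left hind paw under light ether 1 h after the first oral dose, with a second injection on day 3. Paw edema weight (g) measured on day 8. % inhibition = (control − treated)/control ×100. Groups of five.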

Data set [13] concerns THP-1. The data set can be described thus: Cytotoxicity against LPS and IFN-gamma-stimulated human THP1 cells after 24 hrs. The format is functional, cell-based. As to conditions: THP-1, 24 h. The essentials:
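THP-1 cells, 24-well, in DMEM-F12 with 5% FBS. Compound or DMSO added 15 min before LPS 0.5 µg/mL plus IFN-γ 150 U/mL. After 24 h, LDH release (fraction of Triton-lysed value, OD 490) and MTT were read. EC50 taken from curves of at least three independent experiments; the lower of the two assay values was reported.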

In data set [14] the test system is SH-SY5Y. Description: Neuroprotective activity in human SH-SY5Y cells assessed as inhibition of LPS, IFN-gamma-stimulated THP1 cellular supernatant-induced cytotoxicity after 72 hrs by LDH assay. Type of data set: functional, cell-based. Summed up:
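SH-SY5Y cells plated 24 h, then medium replaced with supernatant from THP-1 cells stimulated with LPS + IFN-γ for 48 h. Compound added directly to the SH-SY5Y cells at the time of transfer. Cell death measured by LDH release after 72 h; 4–6 independent experiments.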

The structures appear in SMILES notation. Active and inactive are the calls of the source. The rule behind the calls is not given here.

One may read the inhibition as the relative decrease from the control value, in per cent. Broadly, the inhibition in vivo is the change of the read-out against control, counted positive when it falls. Usually IC50 stands for the point on the concentration scale where inhibition reaches its midpoint. By EC50 is commonly meant the concentration needed to bring the measured effect to its halfway point. Regarding `O=C1NC(=O)/C(=C/c2cn(-c3ccc([N+](=O)[O-])cc3)nc2-c2ccc(Cl)cc2)S1`, the LD50 at 24 h in data set [1] was above 300 mg/kg. Moreover, the Activity in the data set with Rattus norvegicus [2] is recorded as 46%; in the data set with Rattus norvegicus [3], 0%; with Rattus norvegicus [4] it was “Non-toxic”; in the data set with Rattus norvegicus [9], 68%; with Rattus norvegicus [10] it was 24%; with Rattus norvegicus [11], 68%. The inhibition result in the data set on THP-1 [5], in the data set with SH-SY5Y [6] and in the data set with SH-SY5Y [14] was “inactive” each time. Also, the inhibition in vivo at 20 mg/kg in the data set with Rattus norvegicus [7] and in the data set with Rattus norvegicus [12] was 51% throughout. In [8], this compound came in with an inhibition of 28.4%. Further, the IC50 in the data set on HL-60 is 1 µM. Moreover, the EC50 in the data set with THP-1 [13] is above 100 µM.

For the origin of these results see ChEMBL document CHEMBL1157559, “Synthesis and biological evaluation of novel pyrazolyl-2,4-thiazolidinediones as anti-inflammatory and neuroprotective agents” (Bioorg Med Chem, 2010).
